Values after ≈ are worked out from the molar mass of the structure shown.
Experiments:
[1] = tested on: Mycobacterium tuberculosis; experiment: Antimycobacterial activity against Mycobacterium tuberculosis H37Rv; assay type: functional
Outline: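 Read-out is the minimum inhibitory concentration (MIC). Crude extracts are expressed in μg mL−1 and isolated constituents in μM. Isonicotinylhydrazine and rifampicin served as reference controls.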

MDA-MB-231 = experiment: Cytotoxicity against human MDA-MB-231 cells; assay type: functional, cell-based

COc1ccc(/C=C/C(=O)c2c(O)cc(OC)c(OC)c2OC)cc1
MIC [1]: 92.9 µM (≈ 32 µg/mL) | EC50 (MDA-MB-231): 291 µM

COc1c(CC=C(C)C)cc([C@@H]2CC(=O)c3c(O)cc(O)cc3O2)cc1CC=C(C)C
MIC [1]: 49.5 µM (≈ 20.9 µg/mL) | EC50 (MDA-MB-231): 21.6 µM

COc1ccc([C@@H]2CC(=O)c3c(cc(OC)c(O)c3OC)O2)cc1 [HAMILTONE A]
MIC [1]: 96.9 µM (≈ 32 µg/mL) | EC50 (MDA-MB-231): 201 µM

C=C(C)/C=C/c1cc(-c2coc3cc(O)cc(O)c3c2=O)cc(O)c1OC
MIC [1]: 87.4 µM (≈ 32 µg/mL) | EC50 (MDA-MB-231): 13 µM

COc1c(O)cc(-c2coc3cc(O)cc(O)c3c2=O)cc1CC=C(C)C
MIC [1]: 86.9 µM (≈ 32 µg/mL) | EC50 (MDA-MB-231): 77 µM

COc1cc(OC)c([C@@H]2COc3cc4c(c(O)c3C2=O)C=CC(C)(C)O4)cc1OC
MIC [1]: 67.6 µM (≈ 27.9 µg/mL) | EC50 (MDA-MB-231): 58 µM

COc1cc2c(cc1CC=C(C)C)[C@@H]1Oc3cc(O)ccc3[C@@H]1CO2
MIC [1]: 90.8 µM (≈ 30.7 µg/mL)

COc1ccc(-c2coc3cc(O)cc(O)c3c2=O)cc1CC=C(C)C
MIC [1]: 36.9 µM (≈ 13 µg/mL) | EC50 (MDA-MB-231): 27.9 µM

COc1cc(-c2coc3cc(O)cc(O)c3c2=O)cc(OC)c1OC
MIC [1]: 93 µM (≈ 32 µg/mL) | EC50 (MDA-MB-231): 29 µM

COc1cc(OC)c(C2COc3cc(O)cc(O)c3C2=O)cc1OC (stereo not given)
MIC [1]: 92.5 µM (≈ 32 µg/mL) | EC50 (MDA-MB-231): 275 µM

COc1ccc([C@@H]2CC(=O)c3c(cc(OC)c(OC)c3OC)O2)cc1
MIC [1]: 92.9 µM (≈ 32 µg/mL) | EC50 (MDA-MB-231): 291 µM

CC1(C)C=Cc2c(cc3occ(-c4ccc(O)cc4O)c(=O)c3c2O)O1
MIC [1]: 90.9 µM (≈ 32 µg/mL) | EC50 (MDA-MB-231): 16.9 µM

C=C(C)[C@@H]1CC[C@]2(C)CC[C@]3(C)[C@H](CC[C@@H]4[C@@]5(C)CC[C@H](O)C(C)(C)[C@@H]5CC[C@]43C)[C@@H]12 [LUPEOL]
EC50 (MDA-MB-231): 209 µM

NNC(=O)c1ccncc1 [ISONIAZID]
MIC [1]: 0.3 µM (≈ 0.0411 µg/mL)

COc1cc(-c2coc3cc(O)cc(O)c3c2=O)cc(CC=C(C)C)c1OC
MIC [1]: 77.2 µM (≈ 29.5 µg/mL) | EC50 (MDA-MB-231): 49.4 µM

CC(C)=CCc1cc([C@@H]2CC(=O)c3c(O)cc(O)cc3O2)cc(CC=C(C)C)c1O [ABYSSINONE V]
MIC [1]: 78.3 µM (≈ 32 µg/mL)

COc1ccc(-c2coc3cc(O)cc(O)c3c2=O)cc1OC
MIC [1]: 102 µM (≈ 32 µg/mL) | EC50 (MDA-MB-231): 31.8 µM

COc1ccc(-c2cc(=O)c3c(OC)c(OC)c(OC)cc3o2)cc1
MIC [1]: 93.5 µM (≈ 32 µg/mL) | EC50 (MDA-MB-231): 292 µM

CO[C@H]1/C=C/O[C@@]2(C)Oc3c(C)c(O)c4c(O)c(c(/C=N/N5CCN(C)CC5)c(O)c4c3C2=O)NC(=O)/C(C)=C\C=C\[C@H](C)[C@H](O)[C@@H](C)[C@@H](O)[C@@H](C)[C@H](OC(C)=O)[C@@H]1C [RIFAMPIN]
MIC [1]: 0.09 µM (≈ 0.0741 µg/mL)

COc1ccc(-c2cc(=O)c3c(OC)c(OC)c(OC)cc3o2)cc1OC [SINENSETIN]
MIC [1]: 85.9 µM (≈ 32 µg/mL) | EC50 (MDA-MB-231): 269 µM
